The full list was thinned out, with hits kept by preference.
HUVEC prolif 384 – human endothelial cell proliferation inhibition; 86,000 compounds, 1.1% hits; AID 648; viability, % at 10 µM (by protocol); HUVEC proliferation, CellTiter-Glo luminescence, 72 h; hits give low values;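 active = viability at or below 30%; inactive = viability above 30%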;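 also: 100% = median luminescence of DMSO-only cell control wells on each plate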
PTEN del growth – PTEN-deleted cell growth suppression; HCT116 PTEN-null viability, CellTiter-Glo, 60 h; hits give low values; viability, % at 10 µM; 140,000 compounds, 1.2% hits;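 active = viability at or below a set limit, 4 SD under the median of all tested compounds, cut at about 3.7% in these data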;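 also: PTEN knockout HCT116 line with beta catenin targeted HCT116 as companion control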
H69AR inhibit – blocks growth of human H69AR lung tumor cells | H69AR lung tumor viability, ATP luminescence, 72 h; hits give low values | viability, % at 10 µM | 85,000 compounds, 6% hits | AID 598;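 active = viability at or below 40%; inactive = viability above 40%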;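 also: multidrug resistant small cell line overexpressing MRP-1 efflux transporter; 100% = mean luminescence of untreated control wells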
Fibroblast inh – blocks proliferation of human lung fibroblasts; viability, % at 10 µM; 85,000 compounds, 1.1% hits; LL 47 human lung fibroblast viability, ATP luminescence; hits give low values; AID 719;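 active = viability at or below 50% in the single dose screen; inactive = viability above 50%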;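 also: compound exposure lasted 72 h before the ATP readout; 100% = median luminescence of untreated cell-only wells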
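material = human LL 47 lung fibroblast cells | dosing = compounds added from tenfold dosing solution, 0.1% DMSO final | timing = overnight cell rest, 72 h compound treatment at 37 °C | measured by = CellTiter-Glo luminescence measuring cellular ATP | evaluation = % viability versus median cells-only luminescence | control set = cell-only wells, no compound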
bCat KO growth – beta-catenin-lacking colon tumor cell growth suppression | HCT116 beta-catenin knockout viability, CellTiter-Glo, 60 h; hits give low values | viability, % at 10 µM | AID 818 | 140,000 compounds, 1.5% hits;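 active = viability at or under a set limit, the compound median less 4 SD, cut at about 6% in these data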;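 also: 0% = Hyamine 1622 control at 20 µM and 100% = untreated cell control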
The depositor's hits bear a star; . = no result given.

SMILES	HUVEC prolif 384	PTEN del growth	H69AR inhibit	Fibroblast inh	bCat KO growth
O=C(CSc1nnc2c3c4c(sc3ncn12)CCCC4)NCc1ccco1	90	56	28*	102	53
COc1ccc(/C=C\C(=O)CC(O)(c2ccccc2)C(F)(F)F)cc1 (stereo unspecified)	87	11	1.2*	88	10
CCSC1=C(C#N)C2(CCCCC2)C(C#N)=C(N)N1	90	87	79	86	81
N#CC(C#N)=C1C=CC=CN1/C(=C\c1ccco1)C(=O)c1ccccc1	.	1.8*	.	.	1.9*
CCN1CCN(C(=O)Nc2ccccc2OC)CC1	77	88	84	91	91
Cc1cc(C)n(-c2nc(N(c3ccccc3)c3ccccc3)nc(-n3nc(C)cc3C)n2)n1	37	19	12*	38*	21
Cc1ccc(-c2nnc(SCC(=O)NNC(=O)COc3cccc4ccccc34)n2C)cc1	.	105	.	.	81
Cc1onc(-c2c(F)cccc2Cl)c1C(=O)Nc1cccc2nsnc12	109	85	80	106	78
N#CC(CO)(Cc1ccc(OC(F)F)cc1)c1nc2ccccc2[nH]1 (stereo unspecified)	.	79	.	.	80
Cc1ccc2occ(C(c3nnnn3C3CCCC3)N3CCN(C(=O)c4ccco4)CC3)c(=O)c2c1 (stereo unspecified)	93	77	60	100	83
Cc1sc2nc(C3CC3)nc(NCCNS(=O)(=O)c3ccccc3)c2c1C	79	83	22*	91	87
CC1(C)Cc2c(C#N)c(OCC(=O)c3ccc(Cl)cc3)nc(-c3ccoc3)c2CO1	76	76	50	39*	64
C=CCn1c(SCC(=O)Nc2sccc2C(N)=O)nc2ccc(Cl)cc2c1=O	57	32	17*	84	51
N#CC1=C(N)N(c2ccccc2)C2=C(C(=O)CCC2)C1c1ccsc1 (stereo unspecified)	94	86	27*	94	89
Cc1occc(=O)c1OC(=O)Nc1ccc(Cl)c(Cl)c1	.	6	.	.	7
COC(=O)c1ccc(NC(=O)CN2C(=O)CNC2=O)cc1	.	93	.	.	88
Cc1c(NC(=O)c2cc3nc(-c4ccc(Br)cc4)cc(C(F)(F)F)n3n2)c(=O)n(-c2ccccc2)n1C	103	84	0.6*	46*	79
O=C(COc1ccc(Br)cc1)Nc1ccc([N+](=O)[O-])cn1	.	92	.	.	98
COc1ccc(C2=Nn3c(nnc3C3CCCCC3)SC2)cc1OC	82	55	15*	41*	60
CCOC(=O)C1CCCN(c2cc(NCCCO)c([N+](=O)[O-])c3nonc23)C1 (stereo unspecified)	.	95	.	.	93
COc1ccccc1-c1c(C)nn2c(N3CCC4(CC3)OCCO4)cc(C)nc12	97	82	43	88	83
CN1CCN(CCOC2Cc3ccccc3Sc3ccc(Cl)cc32)CC1 (stereo unspecified)	.	33	.	.	29
Cc1ccc2nc(C)/c(=N\O)c(C)nc2c1	93	87	6.8*	98	88
CCOC(=O)C1CCCN(C(=O)CN2C(=O)/C(=C/c3ccc(OC)cc3)Oc3ccccc32)C1 (stereo unspecified)	.	49	.	.	54
C=CCNC(=O)CSc1nc2cc(C(=O)OCC)ccc2n1CC	80	84	26*	91	84
SMILES	HUVEC prolif 384	PTEN del growth	H69AR inhibit	Fibroblast inh	bCat KO growth
CCCCCCc1nnc(N)s1	105	99	99	99	97
COc1cc(/C=N/NC(=S)NCc2ccccc2)ccc1OCC#N	.	95	.	.	94
Cc1c(C=O)c(C=O)c(C)n1Cc1ccccc1	51	9	38*	48*	10
CSc1nc(SCC(=O)NC(c2ccccc2)c2ccccc2)c2c3c(sc2n1)CN(C)CC3	31	33	12*	48*	70
CN(c1ccccc1)S(=O)(=O)c1ccc(NC(=O)c2ccc(-c3ccccc3)cc2)cc1	.	57	.	.	35
CCCCCCOC(=O)C(C#N)c1nc2ccccc2nc1N1CCN(C)CC1 (stereo unspecified)	5.8*	25	3.6*	85	22
Nc1ccc(S(=O)(=O)N2CCCc3ccccc32)cc1	90	90	58	90	83
CCOc1cc(/C=N/N=C(\N)c2nonc2N)cc(Br)c1OCc1cccc2ccccc12	7.5*	10	13*	41*	23
COc1ccc(S(=O)(=O)NNC(=O)c2cc3ccccc3o2)cc1	.	98	.	.	103
Cc1ccc2[nH]c(-c3ccccc3)cc(=O)c2c1	47	14	33*	61	10
COc1ccc2cc(CN(C(=O)Nc3ccccc3OC)C3CCCC3)c(=O)[nH]c2c1	71	42	25*	89	48
O=C(/C=C/c1ccccc1)N1CCN(c2c(Cl)cccc2[N+](=O)[O-])CC1	.	94	.	.	78
O=C(Nc1ccc(N2CCOCC2)cc1)c1ccc2nc(-c3ccco3)c(-c3ccco3)nc2c1	52	83	29*	83	98
CCc1c(C)c(C#N)c2nc3ccccc3n2c1Cl	.	2.2*	.	.	4.0*
O=c1cc(CO)oc(C(Nc2ccccn2)c2ccc(C(F)(F)F)cc2)c1O (stereo unspecified)	91	86	19*	89	80
CCOc1ccc(-c2nnc(NC(=O)c3ccc(OCC(C)C)c(OC)c3)o2)cc1	19*	18	29*	54	20
CCC(c1nnnn1Cc1ccco1)N(CCc1ccccc1)Cc1cc2cc(C)ccc2[nH]c1=O (stereo unspecified)	76	.	22*	88	.
Cc1cc(C)cc(-n2cc[nH]c2=S)c1	.	96	.	.	105
Brc1ccc(C2=CC(c3cccs3)n3ncnc3N2)cc1 (stereo unspecified)	88	42	81	92	44
Cc1ccccc1NC(=O)CSC1=C(C#N)C(c2ccsc2)CC(=O)N1 (stereo unspecified)	76	36	17*	80	37
CCOC(=O)CC(=O)CSc1nc2ccc(C)cc2cc1C#N	100	25	3.2*	96	31
N#Cc1cc(C(=O)c2cc(Br)ccc2O)cn(C2CCCCC2)c1=O	98	44	13*	93	49
Cn1cc([N+](=O)[O-])c(C(=O)Nc2ccc(C(=O)N3CCCCC3)cc2)n1	.	3.5*	.	.	4.1*
CC(C)n1cc(/C=C(\C#N)S(=O)(=O)c2ccccc2)c2ccccc21	86	96	34*	92	89
Cc1ccccc1/C(N)=N/OC(=O)/C=C/c1ccccc1	93	87	8.9*	83	84
COC(=O)C1CCN(C(=O)c2c(-c3ccccc3Cl)noc2C)CC1	97	111	88	96	96
O=C(CCSc1nc(-c2ccc3c(c2)OCO3)cc(C(F)(F)F)n1)NCc1ccccc1	91	80	23*	99	83

From PubChem
